A selection: hits, their analogues and other compounds. The true share with any hit is near 2.5%.
TRPC6 inhibitor: mouse TRPC6 channel inhibitors, primary screen, cell-based, HEK293, membrane potential dye | ACh-evoked depolarization; active compounds read low | B-score at 10 µM | 310,000 compounds, 1.1% hits | AID 2553, 2010;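 active = B-score under library mean minus 3 SD, initial fluorescence not abnormally high, positive integrated signal ratio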;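 also: B-score derived from integrated fluorescence ratio over the kinetic read; more negative B-score means stronger inhibition of depolarization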
TRPC4 agonist: activators of mouse TRPC4 channel, primary screen, Fluo4 calcium, HEK293 TRPC4beta/mu-opioid cells | 310,000 compounds, 0.49% hits | AID 2237, 2010 | Fluo4 calcium fluorescence; active compounds read high | Short transient receptor potential channel 4 (Mus musculus), Q9QUQ5 | B-score at 10 µM;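 active = B-score above 5 SD of library B-scores, and initial fluorescence ratio not above library mean plus 5 SD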;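 also: positive B-score marks a calcium rise read as TRPC4 activation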
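Test system: HEK293 cells stably co-expressing mouse TRPC4beta and mu-opioid receptor | Schedule: Fluo4 dye loading 45 min at room temperature, 110 s recording | Measured by: Kinetic Fluo4 calcium fluorescence, 5 s baseline at 1 Hz | Evaluation: B score of integrated ratio | Controls: Buffer (low) and maximal DAMGO (high)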
TRPC4 block: inhibitors of mouse TRPC4 channel, primary screen, Fluo4 calcium, HEK293 TRPC4beta/mu-opioid cells | B-score at 10 µM | AID 2247, 2010 | Short transient receptor potential channel 4 (Mus musculus), Q9QUQ5 | DAMGO-evoked Fluo4 calcium flux; active compounds read low | 300,000 compounds, 0.39% hits;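 active = B-score over 3 SD under the library average, no early fluorescence shift, positive overall ratio signal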
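Material: HEK293 cells with stable TRPC4beta plus mu-opioid receptor expression; probe or stimulus: DAMGO in two steps, submaximal then maximal; technique: Fluo4 calcium fluorescence by kinetic imaging, 5 s 1 Hz baseline; measure: integrated fluorescence ratio relative to baseline, converted to per-well B score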
TRPC4 PAM: positive allosteric modulators of TRPC4, primary screen, cell-based, mouse TRPC4beta, HEK293 mu-opioid, Fluo-4 calcium | Short transient receptor potential channel 4 (Mus musculus), Q9QUQ5 | DAMGO EC20, Fluo-4 Ca2+ flux; active compounds read high | B-score at 10 µM | 310,000 compounds, 0.42% hits | AID 2227, 2009;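 active = B-score of calcium response area above 5 SD of library B-scores, with initial fluorescence ratio within 5 SD of library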;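 also: B-score of integrated fluorescence ratio over time as area under calcium response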
TRPC6 activator: mouse TRPC6 channel activators, primary screen, cell-based, HEK293, membrane potential dye; 310,000 compounds, 0.13% hits; Short transient receptor potential channel 6 (Mus musculus), Q61143; B-score at 10 µM; AID 2550, 2010; HEK293-TRPC6 membrane potential dye fluorescence; active compounds read high;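 active = B-score of the integrated fluorescence ratio above library mean plus 3 SD, and starting fluorescence ratio within library mean plus 5 SD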;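 also: higher score means more depolarization so channel activation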
Pemphigus Ab inh: inhibitors of pemphigus antibody binding to DSG3, primary screen, biochemical, bead-based, flow cytometry, scFv-GFP; 310,000 compounds, 0.48% hits; DSG3-coupled beads, scFv-anti-DSG3-GFP binding; active compounds read low; Desmoglein-3 (Homo sapiens), P32926; binding (percent of control), % at 10 µM;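 active = binding more than 3 SD below its plate's average and above zero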;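 also: hits lower antibody fragment binding to DSG3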
HEK293 TRPC6 ctr: parental HEK293 membrane potential modulation, confirmation, counter-screen for TRPC6 modulator project, cell-based. membrane potential signal change, % at 10 µM. shares compounds with TRPC6 inhibitor. AID 488924, 2010. membrane potential dye fluorescence. 2,400 compounds, 51% hits;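 active = membrane potential signal moves up or down beyond 5 SD from buffer-only wells, on both duplicate plates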
HEK293 MPD ctr 2: parental HEK293 nonspecific activity of TRPC6 modulators, second screen; inhibition, % at 10 µM; shares compounds with TRPC6 inhibitor; AID 488926; membrane potential dye fluorescence; after compound, maximal acetylcholine stimulation; 2,400 compounds, 14% hits;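 active = membrane potential signal drops by more than 5 SD from the mean control signal, in both duplicate plates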;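 also: plate controls were acetylcholine ECmax control wells for no effect and buffer only wells for full effect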
TRPC4 ctr mod: TRPC4 modulation by TRPC6 hit compounds, confirmation, selectivity assay for TRPC6 modulator project, cell-based, HEK293 TRPC4/mu-opioid, membrane potential dye, mouse; shares compounds with TRPC6 inhibitor; membrane potential fluorescence; percent change from control (negative = decrease, positive = increase), % at 10 µM; 2,400 compounds, 69% hits; AID 488927, 2010;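 active = membrane potential signal moved up or down beyond 5 SD of buffer control wells, in both duplicate plates, actives on both sides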;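 also: plate controls were assay buffer wells for no effect and DAMGO maximal-effect wells for full effect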
TRPC4/MOR inh 2: mouse TRPC4 off-target activity of TRPC6 modulators, second screen; HEK293 TRPC4/mu-opioid, membrane potential dye fluorescence; stimulated with maximal-effect DAMGO; shares compounds with TRPC6 inhibitor; AID 488928; 2,400 compounds, 55% hits; inhibition, % at 10 µM;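 active = drop in membrane potential signal beyond 5 SD of the control wells in both duplicate plates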;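 also: TRPC4 counter screen for TRPC6 hits run under conditions tuned for TRPC6 not TRPC4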
TRPC6 inh conf: mouse TRPC6 channel inhibitors, confirmation, HEK293 cells, membrane potential dye, duplicate; shares compounds with TRPC6 inhibitor; ACh-evoked depolarization; inhibition, % at 10 µM; 3,300 compounds, 43% hits; AID 488960, 2010;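 active = fluorescence ratio falls more than 5 SD below the full-stimulation control mean, in both duplicate runs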;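 also: integrated fluorescence ratio of peak minus minimum over baseline after agonist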
TRPC6 act confirm: mouse TRPC6 channel activators, confirmation, HEK293 cells, membrane potential dye, duplicate; shares compounds with TRPC6 inhibitor; HEK293-TRPC6 membrane potential dye fluorescence, FDSS; activation, % at 10 µM; 2,800 compounds, 11% hits; AID 488961, 2010;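 active = ratio signal rise beyond 5 SD above unstimulated control wells' mean, seen in both duplicate runs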;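 also: plate controls were buffer EC0 wells for no effect and acetylcholine ECmax response for full effect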
Starred values were filed as active, the others as inactive; i = inactive; x = no result given; + = active, no number.

SMILES | TRPC6 inhibitor | TRPC4 agonist | TRPC4 block | TRPC4 PAM | TRPC6 activator | Pemphigus Ab inh | others
Cc1ccc(-c2nc(NCc3cccnc3)c3ccccc3n2)cc1 | i | i | i | i | i | 118
CC1=C(C(=O)NCc2ccccc2)C(c2ccccc2OCC(N)=O)NC(=O)N1 (configuration not stated) | i | i | i | i | i | 95
Cn1c(CCN2CCCCC2)nc2cc([N+](=O)[O-])ccc21 | -5.8* | i | i | i | i | 101 | HEK293 TRPC6 ctr=-200%*;HEK293 MPD ctr 2=i;TRPC4 ctr mod=-32%*;TRPC4/MOR inh 2=38%*;TRPC6 inh conf=i;TRPC6 act confirm=i
C/C(=C\C(=O)c1ccc(Br)cc1)Nc1ccc(Cl)cc1 | i | i | i | i | i | 78*
Cn1c(-c2ccc3c(c2)OCO3)cnc1NCc1ccccc1Cl | -5.3* | i | i | i | i | 94 | HEK293 TRPC6 ctr=i;HEK293 MPD ctr 2=i;TRPC4 ctr mod=i;TRPC4/MOR inh 2=68%*;TRPC6 inh conf=i;TRPC6 act confirm=i
COCCCNC(=O)CCn1nc(-c2ccc(Cl)cc2)ccc1=O | -5.2* | i | i | i | i | 87 | HEK293 TRPC6 ctr=i;HEK293 MPD ctr 2=i;TRPC4 ctr mod=i;TRPC4/MOR inh 2=i;TRPC6 inh conf=i;TRPC6 act confirm=i
O=C(C[n+]1cc(-c2ccc(Cl)c(Cl)c2)n2c1CCC2)N1c2ccccc2Sc2ccccc21 | i | i | -6* | i | i | 106
CS(=O)(=O)c1ccc(Cl)c(NC(=O)COC(=O)c2cccc(S(=O)(=O)N3CCCCC3)c2)c1 | -5.7* | i | i | i | i | 119 | HEK293 TRPC6 ctr=i;HEK293 MPD ctr 2=i;TRPC4 ctr mod=i;TRPC4/MOR inh 2=i;TRPC6 inh conf=i;TRPC6 act confirm=i
COCCn1c(=N)c(C(=O)NCCc2ccccc2)cc2c(=O)n3cccc(C)c3nc21 | i | i | i | i | i | 107
CN(C)CCCN(C(=O)c1ccc(S(=O)(=O)N(C)C)cc1)c1nc2cc3c(cc2s1)OCO3 | -5* | i | i | i | i | 101 | HEK293 TRPC6 ctr=i;HEK293 MPD ctr 2=i;TRPC4 ctr mod=-14%*;TRPC4/MOR inh 2=55%*;TRPC6 inh conf=i;TRPC6 act confirm=i
COCCn1c(SCc2ccc(OC)c(F)c2)nc2ccccc2c1=O | i | i | -7* | i | i | 98
COc1ccc([C@H]2[C@H](C(=O)C(C)(C)C)N3N=Cc4ccccc4C3C23C(=O)OC(C)(C)OC3=O)cc1 (some centres not stated) | -6* | i | i | i | i | 112 | HEK293 TRPC6 ctr=i;HEK293 MPD ctr 2=i;TRPC4 ctr mod=9.0%*;TRPC4/MOR inh 2=i;TRPC6 inh conf=i;TRPC6 act confirm=i
CC(C)N1CC2=C(OC(N)=C(C#N)C2c2cccnc2)/C(=C/c2cccnc2)C1 (configuration not stated) | -5* | i | i | i | i | x | HEK293 TRPC6 ctr=91%*;HEK293 MPD ctr 2=i;TRPC4 ctr mod=i;TRPC4/MOR inh 2=i;TRPC6 inh conf=i;TRPC6 act confirm=i
COc1ccc(S(=O)(=O)N2CCN(C(=O)c3ccco3)CC2)c(C)c1C | i | i | i | i | i | 116
Cc1ccc(C)c(Nc2c([N+](=O)[O-])c(=O)oc3ccccc23)c1 | i | i | i | i | i | 109
O=C(COc1ccc(F)cc1)Nc1ccc2c(c1)OCCO2 | i | i | i | i | i | 112
CCn1c(CC(=O)Nc2ccccc2F)nnc1SCC(=O)NC1=NCCS1 | x | x | x | x | x | 98
COc1ccccc1N(CC(=O)NC1CCCCC1)S(=O)(=O)c1ccccc1 | -5.1* | i | i | i | i | 105 | HEK293 TRPC6 ctr=474%*;HEK293 MPD ctr 2=i;TRPC4 ctr mod=208%*;TRPC4/MOR inh 2=38%*;TRPC6 inh conf=i
CCN(CC)c1ccc(-c2sc(Nc3ccccc3)n[n+]2-c2ccc(F)cc2)cc1 | i | i | i | i | 19* | 392 | HEK293 TRPC6 ctr=+;HEK293 MPD ctr 2=i;TRPC4 ctr mod=204%*;TRPC4/MOR inh 2=i;TRPC6 inh conf=i;TRPC6 act confirm=226%*
CS(=O)(=O)NCCNc1ccc(Cl)cc1[N+](=O)[O-] | i | i | i | i | i | 92
COc1ccc(OC)c(NC(=O)CN2CCc3ccccc3C2)c1 | i | i | i | i | i | 88
O=C(CSc1nnc2ccccn12)Nc1ccc2c(c1)OCCO2 | i | i | i | i | i | 96
Cc1c(C)n2c(SCC(=O)N3CCCCCC3)nnc2[nH]c1=O | i | i | i | i | i | 104
CCOc1ccc(-c2c[n+]3c(n2-c2ccccc2)CCCCC3)cc1 | -5* | i | i | i | i | 85 | HEK293 TRPC6 ctr=i;HEK293 MPD ctr 2=i;TRPC4 ctr mod=i;TRPC4/MOR inh 2=i;TRPC6 inh conf=i;TRPC6 act confirm=i
COCCNc1c2c(nc3ccccc13)CCC2 | -5.2* | i | -6* | i | i | 117 | HEK293 TRPC6 ctr=-144%*;HEK293 MPD ctr 2=i;TRPC4 ctr mod=-26%*;TRPC4/MOR inh 2=52%*;TRPC6 inh conf=46%*;TRPC6 act confirm=i
COC(=O)c1cc([N+](=O)[O-])c(-n2ccnc2)c([N+](=O)[O-])c1 | i | i | i | i | i | 106
Cc1cccn2c(=O)c3cc(C(=O)NCCc4ccccc4)c(=N)n(CC4CCCO4)c3nc12 (configuration not stated) | i | i | i | i | i | x
CCCNC(=O)c1cc(S(=O)(=O)N2CCc3ccccc32)cn1C | i | i | i | i | i | 107
Cc1ccccc1C(=O)Nc1ccc2c(C#N)c3nc4ccccc4nc3n2c1 | -5.8* | i | i | i | i | 89 | HEK293 TRPC6 ctr=i;HEK293 MPD ctr 2=i;TRPC4 ctr mod=-10%*;TRPC4/MOR inh 2=i;TRPC6 inh conf=i;TRPC6 act confirm=i

Screens deposited in PubChem by several laboratories.
